ChEMBL document CHEMBL5058577, “EUbOPEN Chemogenomics Library 2 (Multiplex)” (2022)
Non-standard residues stand in square brackets, D forms with d. Residues, ends and D or L forms follow the SMILES beside them.

Test system: Fibroblast
Assay: Multiplex assay against human fibroblast
Format: toxicity, cell-based
In short: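 With compound added, live cells were imaged on a CQ1 microscope at 37°C and 5% CO2; staining with Hoechst33342, BioTracker Green Microtubule Cytoskeleton Dye, MitoTracker Red and Annexin V Alexa Fluor 680 had been done at seeding. The CellPathfinder machine-learning gating scheme split cells into Hoechst high-intensity objects or normal cells, normal cells into healthy, pyknosed or fragmented nuclei, and pyknosed cells into mitotic or apoptotic. The tubulin, mitochondrial-mass and membrane-permeability phenotypes are per cents of healthy-nucleus cells.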

[1] = 12 h, 1 µM, compound concentration 1 uM, replicate 1
[2] = 12 h, 1 µM, compound concentration 1 uM, replicate 2
[3] = 12 h, 10 µM, compound concentration 10 uM, replicate 1
[4] = 12 h, 10 µM, compound concentration 10 uM, replicate 2
[5] = 24 h, 1 µM, compound concentration 1 uM, replicate 1
[6] = 24 h, 1 µM, compound concentration 1 uM, replicate 2
[7] = 24 h, 10 µM, compound concentration 10 uM, replicate 1
[8] = 24 h, 10 µM, compound concentration 10 uM, replicate 2
[9] = 48 h, 1 µM, compound concentration 1 uM, replicate 1
[10] = 48 h, 1 µM, compound concentration 1 uM, replicate 2
[11] = 48 h, 10 µM, compound concentration 10 uM, replicate 1
[12] = 48 h, 10 µM, compound concentration 10 uM, replicate 2

In the case of `CC(C)C[C@@H]1NC(=O)[C@@H](C(C)C)NC(=O)[C@@H]2CCCN2C(=O)[C@@H](CC(=O)O)NC(=O)[C@@H](Cc2c[nH]c3ccccc23)NC1=O` [BQ-123] (cyclo(L[dW][dD]P[dV])), the “Population Apoptotic (%)” value [1] is reported as 57%, the “Population Fragmented Nuclei (%)” value [1] is reported as 18% and the “Population Healthy Nuclei (%)” value [1] is reported as 68%. The “Population Hoechst High Intensity Objects (%)” value [1] was 0%, the “Population Membrane Permeable-Phenotype (%)” value [1] was 1% and the “Population Mitochondria Different-Phenotype (%)” value [1] was 11%. For the same molecule, the “Population Mitotic Cells (%)” value [1] was 42%, the “Population Normal (%)” value [1] was 100% and the “Population Pyknosed Nuclei (%)” value [1] was 13%. The “Population Tubulin-Different-Phenotype (%)” value [1] was 31%, the “Total Cell Count” value [1] was 105 and the “Population Apoptotic (%)” value [2] was 21%. For the same molecule, the “Population Fragmented Nuclei (%)” value [2] was 22%, the “Population Healthy Nuclei (%)” value [2] was 58% and the “Population Hoechst High Intensity Objects (%)” value [2] was 3%. For the same molecule, the “Population Membrane Permeable-Phenotype (%)” value [2] was 5%, the “Population Mitochondria Different-Phenotype (%)” value [2] was 2% and the “Population Mitotic Cells (%)” value [2] was 78%. The “Population Normal (%)” value [2] was 96%, the “Population Pyknosed Nuclei (%)” value [2] was 18% and the “Total Cell Count” value [2] was 157. The “Population Apoptotic (%)” value [3] was 48%, the “Population Fragmented Nuclei (%)” value [3] was 15% and the “Population Healthy Nuclei (%)” value [3] was 65%. For the same molecule, the “Population Hoechst High Intensity Objects (%)” value [3] was 2%, the “Population Membrane Permeable-Phenotype (%)” value [3] was 0% and the “Population Mitochondria Different-Phenotype (%)” value [3] was 9%. For the same molecule, the “Population Mitotic Cells (%)” value [3] was 52%, the “Population Normal (%)” value [3] was 97% and the “Population Pyknosed Nuclei (%)” value [3] was 18%. The “Population Tubulin-Different-Phenotype (%)” value [3] was 33%, the “Total Cell Count” value [3] was 136 and the “Population Apoptotic (%)” value [4] was 33%. The “Population Fragmented Nuclei (%)” value [4] was 30%, the “Population Healthy Nuclei (%)” value [4] was 48% and the “Population Membrane Permeable-Phenotype (%)” value [4] was 4%. The “Population Mitochondria Different-Phenotype (%)” value [4] was 3%, the “Population Mitotic Cells (%)” value [4] was 66% and the “Population Pyknosed Nuclei (%)” value [4] was 20%. The “Population Tubulin-Different-Phenotype (%)” value [4] was 46%, the “Total Cell Count” value [4] was 134 and the “Population Apoptotic (%)” value [5] was 53%. The “Population Fragmented Nuclei (%)” value [5] was 19%, the “Population Healthy Nuclei (%)” value [5] was 66% and the “Population Hoechst High Intensity Objects (%)” value [5] was 1%. For the same molecule, the “Population Membrane Permeable-Phenotype (%)” value [5] was 0%, the “Population Mitochondria Different-Phenotype (%)” value [5] was 5% and the “Population Mitotic Cells (%)” value [5] was 46%. The “Population Normal (%)” value [5] was 98%, the “Population Pyknosed Nuclei (%)” value [5] was 14% and the “Population Tubulin-Different-Phenotype (%)” value [5] was 24%. The “Total Cell Count” value [5] was 107, the “Population Apoptotic (%)” value [6] was 24% and the “Population Fragmented Nuclei (%)” value [6] was 23%. The “Population Healthy Nuclei (%)” value [6] was 57%, the “Population Hoechst High Intensity Objects (%)” value [6] was 6% and the “Population Membrane Permeable-Phenotype (%)” value [6] was 3%. The “Population Mitochondria Different-Phenotype (%)” value [6] was 3%, the “Population Mitotic Cells (%)” value [6] was 75% and the “Population Normal (%)” value [6] was 93%. For the same molecule, the “Population Pyknosed Nuclei (%)” value [6] was 18%, the “Population Tubulin-Different-Phenotype (%)” value [6] was 25% and the “Total Cell Count” value [6] was 166. The “Population Apoptotic (%)” value [7] was 50%, the “Population Fragmented Nuclei (%)” value [7] was 19% and the “Population Healthy Nuclei (%)” value [7] was 64%. The “Population Hoechst High Intensity Objects (%)” value [7] was 8%, the “Population Membrane Permeable-Phenotype (%)” value [7] was 1% and the “Population Mitochondria Different-Phenotype (%)” value [7] was 5%. For the same molecule, the “Population Mitotic Cells (%)” value [7] was 50%, the “Population Normal (%)” value [7] was 91% and the “Population Pyknosed Nuclei (%)” value [7] was 15%. The “Population Tubulin-Different-Phenotype (%)” value [7] was 32%, the “Total Cell Count” value [7] was 123 and the “Population Apoptotic (%)” value [8] was 29%. The “Population Fragmented Nuclei (%)” value [8] was 27%, the “Population Healthy Nuclei (%)” value [8] was 50% and the “Population Hoechst High Intensity Objects (%)” value [8] was 0%. The “Population Membrane Permeable-Phenotype (%)” value [8] was 11%, the “Population Mitochondria Different-Phenotype (%)” value [8] was 3% and the “Population Mitotic Cells (%)” value [8] was 70%. The “Population Normal (%)” value [8] was 99%, the “Population Pyknosed Nuclei (%)” value [8] was 22% and the “Population Tubulin-Different-Phenotype (%)” value [8] was 50%. The “Population Apoptotic (%)” value [9] was 50%, the “Population Fragmented Nuclei (%)” value [9] was 18% and the “Population Healthy Nuclei (%)” value [9] was 70%. The “Population Hoechst High Intensity Objects (%)” value [9] was 3%, the “Population Membrane Permeable-Phenotype (%)” value [9] was 0% and the “Population Mitochondria Different-Phenotype (%)” value [9] was 12%. The “Population Mitotic Cells (%)” value [9] was 50%, the “Population Normal (%)” value [9] was 96% and the “Population Pyknosed Nuclei (%)” value [9] was 11%. For the same molecule, the “Population Tubulin-Different-Phenotype (%)” value [9] was 25%, the “Total Cell Count” value [9] was 109 and the “Population Apoptotic (%)” value [10] was 52%. The “Population Fragmented Nuclei (%)” value [10] was 28%, the “Population Healthy Nuclei (%)” value [10] was 56% and the “Population Hoechst High Intensity Objects (%)” value [10] was 4%. The “Population Membrane Permeable-Phenotype (%)” value [10] was 2%, the “Population Mitochondria Different-Phenotype (%)” value [10] was 4% and the “Population Mitotic Cells (%)” value [10] was 48%. For the same molecule, the “Population Normal (%)” value [10] was 95%, the “Population Pyknosed Nuclei (%)” value [10] was 15% and the “Population Tubulin-Different-Phenotype (%)” value [10] was 39%. For the same molecule, the “Total Cell Count” value [10] was 172, the “Population Apoptotic (%)” value [11] was 70% and the “Population Fragmented Nuclei (%)” value [11] was 26%. For the same molecule, the “Population Healthy Nuclei (%)” value [11] was 59%, the “Population Hoechst High Intensity Objects (%)” value [11] was 5% and the “Population Membrane Permeable-Phenotype (%)” value [11] was 1%. The “Population Mitochondria Different-Phenotype (%)” value [11] was 5%, the “Population Mitotic Cells (%)” value [11] was 29% and the “Population Normal (%)” value [11] was 94%. For the same molecule, the “Population Pyknosed Nuclei (%)” value [11] was 13%, the “Population Tubulin-Different-Phenotype (%)” value [11] was 38% and the “Total Cell Count” value [11] was 129. The “Population Apoptotic (%)” value [12] was 46%, the “Population Fragmented Nuclei (%)” value [12] was 45% and the “Population Healthy Nuclei (%)” value [12] was 42%. For the same molecule, the “Population Hoechst High Intensity Objects (%)” value [12] was 6%, the “Population Membrane Permeable-Phenotype (%)” value [12] was 9% and the “Population Mitochondria Different-Phenotype (%)” value [12] was 3%. The “Population Mitotic Cells (%)” value [12] was 53%, the “Population Normal (%)” value [12] was 93% and the “Population Pyknosed Nuclei (%)” value [12] was 12%. For the same molecule, the “Population Tubulin-Different-Phenotype (%)” value [12] was 51% and the “Total Cell Count” value [12] was 130.
